Measured values collected from several papers.
Lines come from different studies, so protocols differ.
CDK1 with cyclin B: Cyclin-dependent kinase 1, with cyclin B (CDK1, Homo sapiens, UniProt P06493)
CDK1 with cyclin A: Cyclin-dependent kinase 1, with cyclin A (CDK1, Homo sapiens, UniProt P06493)

SMILES | target | test | setting | endpoint | result
CC(C)(C)c1nc2c(s1)c1nc(N)ncc1c1ccc(NS(=O)(=O)c3c(F)cccc3F)c(F)c12 | Cyclin-dependent kinase 1, with cyclin A2 (CDK1, Homo sapiens, UniProt P06493) | enzyme activity, inhibitor, radiometric | 1 µM | remaining activity | 100%
CNCc1ccc(-c2cc(-c3nc(-c4ccc(S(=O)(=O)C(C)C)cc4)cnc3N)on2)cc1 | CDK1 with cyclin B | enzyme activity, inhibitor | 2 µM | inhibition | 6%
O=C(Nc1cnn(-c2csc(C(=O)NC3COC3)c2)c1)Nc1ccccc1Cl | CDK1 with cyclin B | enzyme activity, inhibitor | 5 µM | remaining activity | 92.6%
CC(C)(O)[C@H]1CC[C@H](Nc2ccc3ncc(-c4cccc(C(F)(F)F)c4)n3n2)CC1 | Cyclin-dependent kinase 1, with cyclin E (CDK1, Homo sapiens, UniProt P06493) | enzyme activity, inhibitor | 1 µM | remaining activity | 107%
CC(C)n1cnc2c(Nc3cccc(Cl)c3)nc(NCCO)nc21 | CDK1 with cyclin A | cell-free assay | 0.5 µM | remaining signal | 78.5%
CCCS(=O)(=O)Nc1ccc(F)c(C(=O)c2c[nH]c3ncc(-c4ccc(Cl)cc4)cc23)c1F | CDK1 with cyclin B | enzyme activity, inhibitor | 1 µM | inhibition | < 10%
CCCCNc1ncc2c(-c3ccc(F)cc3)nn(C[C@H]3CC[C@H](N)CC3)c2n1 | Cyclin-dependent kinase 1 (CDK1, Homo sapiens, UniProt P06493) | target engagement in cells, inhibitor, chemoproteomics | 20 mM | inhibition | 4.2%
Cc1ccc(-n2nc(C(C)(C)C)cc2NC(=O)Nc2ccc(OCCN3CCOCC3)c3ccccc23)cc1 | CDK1 with cyclin B | enzyme activity, inhibitor | 10 µM | inhibition | -6%
COc1cc(OC)c(C=C2C(O)=Nc3ccccc32)c(OC)c1 | CDK1 with cyclin B | cell-free assay | 0.5 µM | remaining signal | 83%
Cc1cnc(NC2CCOCC2)nc1-n1cnc(C(=O)NC(CN)c2cc(F)cc(Cl)c2)c1 (stereo not shown) | CDK1 with cyclin B | enzyme activity, inhibitor, radiometric | 1 µM | remaining activity | 20%
O=Nc1c(-c2c(O)[nH]c3ccccc23)[nH]c2ccccc12 | CDK1 with cyclin B | cell-free assay | 0.5 µM | remaining signal | 68.7%
CCN(CC)c1ccc(C2=NNC(=O)CC2C)cc1[N+](=O)[O-] (stereo not shown) | CDK1 with cyclin B | enzyme activity, inhibitor | 10 µM | remaining activity | 111%
Cc1sc(C(=O)NC2COC2)cc1-n1cc(NC(=O)Nc2c(F)cccc2Cl)cn1 | CDK1 with cyclin A | enzyme activity, inhibitor | 10 µM | remaining activity | 105%
CNC(=O)c1cc(Oc2ccc(NC(=O)Nc3ccc(Cl)c(C(F)(F)F)c3)cc2)ccn1 | CDK1 with cyclin B | enzyme activity, inhibitor | 0.3 µM | inhibition | -5%
COc1cc2ncnc(Nc3ccc(Oc4ccccc4)cc3C)c2cc1OC | CDK1 with cyclin B | enzyme activity, inhibitor | 1 µM | inhibition | 3%
O=C(Nc1cnn(-c2csc(C(=O)NC3COC3)c2)c1)Nc1c(F)cccc1Cl | CDK1 with cyclin B | enzyme activity, inhibitor | 5 µM | remaining activity | 105%
Nc1nc(Nc2ccc(S(N)(=O)=O)cc2)nn1C(=O)c1c(F)cccc1F | CDK1 with cyclin B | cell-free assay | 0.5 µM | remaining signal | 5.65%
CC(C)(C)c1nc(-c2cccc(NS(=O)(=O)c3c(F)cccc3F)c2F)c(-c2ccnc(N)n2)s1 | Cyclin-dependent kinase 1, with cyclin E1 (CDK1, Homo sapiens, UniProt P06493) | enzyme activity, inhibitor, radiometric | 1 µM | remaining activity | 57%
CC(C)[C@H](CO)Nc1nc(Nc2cccc(Cl)c2)c2ncn(C(C)C)c2n1 | CDK1 with cyclin B | cell-free assay | 0.5 µM | remaining signal | 34.9%
Cc1ccc(NC(=O)c2ccc(C)c(C(F)(F)F)c2)cc1C#Cc1nn(C2CCC(O)CC2)c2ncnc(N)c12 (stereo not shown) | CDK1 with cyclin B | cell-free assay | 10 µM | remaining signal | 104%
Cc1ccc(Nc2nccc(N(C)c3ccc4c(C)n(C)nc4c3)n2)cc1S(N)(=O)=O | CDK1 with cyclin B | enzyme activity, inhibitor | 10 µM | inhibition | 29%
O=C1NC(=O)c2c1c1c3ccccc3[nH]c1n1cncc21 | CDK1 with cyclin A | cell-free assay | 0.5 µM | remaining signal | 94.8%
